Results from ChEMBL document CHEMBL2346560, “Structure and function of a potent lipopolysaccharide-binding antimicrobial and anti-inflammatory peptide” (J Med Chem, 2013).
Converted amounts (≈) assume the structure as drawn. The source made the active and inactive calls. The rule behind the calls is not given here. Bridge positions count the residues as written; N and C are the ends. Peptide text beside a SMILES is read from it.

What was measured:
Escherichia coli [1] = assay: Bactericidal activity against Escherichia coli ATCC 25922 at 5 times MIC after 20 mins by colony counting assay (reference value: 79.3 CFU); type: functional
RAW264.7 [2] = assay: Antiinflammatory activity in mouse RAW264.7 cells assessed as inhibition of LPS-induced TNF alpha production at 20 ug/mL after 24 hrs by ELISA relative to control; type: functional; details: RAW264.7, 24 h
In short: (§1)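 RAW 264.7 cells (2 × 10^5) were plated and allowed to adhere. They were given peptide (2.5, 5, 10, 20 µg/mL) with or without LPS (E. coli 055:B5, 20 ng/mL) for 24 h. Supernatant TNF-α, IL-6 and MCP-1 were measured by ELISA at A450. Controls were LPS alone and untreated cells. Mean ± SEM of three separate experiments.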

Escherichia coli [3] = assay: Bactericidal activity against Escherichia coli ATCC 25922 at MIC after 5 mins by colony counting assay (reference value: 47.7 CFU); type: functional
Escherichia coli [4] = assay: Antibacterial activity against ampicillin, benzylpencillin-resistant Escherichia coli 08A866 after 16 hrs by broth dilution method; type: functional; details: 08A866, 16 h
In short: (§2)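 MIC read-out, reported in µg/mL with µM equivalents. Each value is the mean of three independent experiments, each run in duplicate.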

Staphylococcus aureus [5] = assay: Antibacterial activity against Staphylococcus aureus ATCC 2592 after 16 hrs by broth dilution method; type: functional; details: ATCC 2592, 16 h; in short: as §2
Bacillus subtilis [6] = assay: Antibacterial activity against Bacillus subtilis 6633 after 16 hrs by broth dilution method; type: functional; details: Bacillus subtilis, 6633, 16 h
In short: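 MIC determined by an earlier in-house method. Values are means of three independent experiments, each run in duplicate.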

Lipopolysaccharide (LPS) = assay: Binding affinity to Escherichia coli 055:B5 lipopolysaccharide by NMR titration assay
In short: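 2D TOCSY NMR titration: peptide 2.5 mM in 95% H2O/TFE-d3 (6:4, v/v) with 5% D2O, pH 6.2, 25 °C, alone or with LPS from E. coli 055:B5 (2.5 mM : 1 µg and 2.5 mM : 5 µg). Readout is the ratio of amide proton peak heights, free versus LPS-bound, per residue.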

Escherichia coli [7] = assay: Bactericidal activity against Escherichia coli ATCC 25922 at 5 times MIC after 10 mins by colony counting assay (reference value: 58.3 CFU); type: functional
[8] = Toxicity in human RBC assessed as induction of hemolysis at 12.5 ug/mL after 30 mins relative to control; type: cell-based, Erythrocyte; details: red blood cells (RBC), read-out: Activity
In short: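 Human red blood cells incubated with peptide. Hemoglobin release read as absorbance at 540 nm and expressed against 1% Triton X-100 as positive control.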

Staphylococcus aureus [9] = assay: Antibacterial activity against ampicillin, benzylpencillin-resistant Staphylococcus aureus 08A865 after 16 hrs by broth dilution method; type: functional; details: 08A865, 16 h; in short: as §2
RAW264.7 [10] = assay: Cytotoxicity against mouse RAW264.7 cells at >25 ug/mL after 24 hrs by MTT assay; type: cell-based; details: raw264.7, 24 h
Escherichia coli [11] = assay: Antibacterial activity against Escherichia coli ATCC 25922 treated with PBS after 16 hrs by broth dilution method; type: functional; details: ATCC 25922, 16 h
In short: (§3)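 Salt sensitivity of the MIC. Peptide was tested in water, NaCl, CaCl2, MgCl2 or PBS (Na2HPO4-NaH2PO4, pH 7.4), with every salt at 150 mM. Values are means of three independent experiments, each run in duplicate.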

RAW264.7 [12] = assay: Antiinflammatory activity in mouse RAW264.7 cells assessed as inhibition of LPS-induced TLR4 expression at 20 ug/mL preincubated for 1 hr prior to LPS-challenge measured after 3 hrs by Western blotting analysis relative to LPS-treated control; type: functional
In short: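 RAW 264.7 cells (1 × 10^6/well) were serum-starved in RPMI-1640 for 16 h. They were pretreated with peptide (0, 5, 10, 20 µg/mL) for 1 h, then given LPS (E. coli 055:B5, 0 or 100 ng/mL) for 3 h. Cells were washed in ice-cold PBS, and cytoplasmic or nuclear fractions were blotted for TLR4, JNK, NF-κB p65 and β-actin. Control was LPS alone.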

Escherichia coli [13] = assay: Bactericidal activity against Escherichia coli ATCC 25922 at 5 times MIC after 40 mins by colony counting assay (reference value: 131.7 CFU); type: functional
Escherichia coli [14] = assay: Bactericidal activity against Escherichia coli ATCC 25922 at 10 times MIC after 10 mins by colony counting assay (reference value: 58.3 CFU); type: functional
Pseudomonas aeruginosa [15] = assay: Antibacterial activity against Pseudomonas aeruginosa ATCC 27853 treated with CaCl2 after 16 hrs by broth dilution method; type: functional; details: ATCC 27853, 16 h; in short: as §3
Staphylococcus aureus [16] = assay: Antibacterial activity against Staphylococcus aureus ATCC 2592 treated with water after 16 hrs by broth dilution method; type: functional; details: ATCC 2592, 16 h; in short: as §3
RAW264.7 [17] = assay: Cytotoxicity against mouse RAW264.7 cells at 200 ug/mL after 24 hrs by MTT assay relative to control; type: cell-based; details: raw264.7, 24 h
RAW264.7 [18] = assay: Antiinflammatory activity in mouse RAW264.7 cells assessed as inhibition of LPS-induced IL6 production at 20 ug/mL after 24 hrs by ELISA relative to control; type: functional; details: RAW264.7, 24 h; in short: as §1
Escherichia coli [19] = assay: Antibacterial activity against Escherichia coli ATCC 25922 treated with water after 16 hrs by broth dilution method; type: functional; details: ATCC 25922, 16 h; in short: as §3
Escherichia coli [20] = assay: Antibacterial activity against Escherichia coli ATCC 25922 treated with NaCl after 16 hrs by broth dilution method; type: functional; details: ATCC 25922, 16 h; in short: as §3
RAW264.7 [21] = assay: Antiinflammatory activity in mouse RAW264.7 cells assessed as inhibition of LPS-induced MCP1 production after 24 hrs by ELISA; type: functional, cell-based; in short: as §1
Escherichia coli [22] = assay: Antibacterial activity against Escherichia coli ATCC 25922 treated with MgCl2 after 16 hrs by broth dilution method; type: functional; details: ATCC 25922, 16 h; in short: as §3
RAW264.7 [23] = assay: Cytotoxicity against mouse RAW264.7 cells at <25 ug/mL after 24 hrs by MTT assay; type: cell-based; details: raw264.7, 24 h
RAW264.7 [24] = assay: Antiinflammatory activity in mouse RAW264.7 cells assessed as inhibition of LPS-induced IL6 production after 24 hrs by ELISA; type: functional, cell-based; in short: as §1
Bacillus subtilis [25] = assay: Antibacterial activity against Bacillus subtilis 6633 treated with NaCl after 16 hrs by broth dilution method; type: functional; details: Bacillus subtilis, 6633, 16 h; in short: as §3
Pseudomonas aeruginosa [26] = assay: Antibacterial activity against Pseudomonas aeruginosa ATCC 27853 treated with MgCl2 after 16 hrs by broth dilution method; type: functional; details: ATCC 27853, 16 h; in short: as §3
Candida albicans [27] = assay: Antifungal activity against Candida albicans ATCC 2002 after 16 hrs by broth dilution method; type: functional; details: ATCC 2002, 16 h; in short: as §2
RAW264.7 [28] = assay: Cytotoxicity against mouse RAW264.7 cells at 100 ug/mL after 24 hrs by MTT assay relative to control; type: cell-based; details: raw264.7, 24 h
Escherichia coli [29] = assay: Bactericidal activity against Escherichia coli ATCC 25922 at 10 times MIC after 40 mins by colony counting assay (reference value: 131.7 CFU); type: functional
Candida albicans [30] = assay: Antifungal activity against ampicillin, benzylpencillin-resistant Candida albicans 08030809 after 16 hrs by broth dilution method; type: functional; details: Candida albicans, 08030809, 16 h; in short: as §2
Pseudomonas aeruginosa [31] = assay: Antibacterial activity against ampicillin, benzylpencillin-resistant Pseudomonas aeruginosa 08031014 after 16 hrs by broth dilution method; type: functional; details: Pseudomonas aeruginosa, 08031014, 16 h; in short: as §2
Candida albicans [32] = assay: Antifungal activity against Candida albicans ATCC 2002 treated with water after 16 hrs by broth dilution method; type: functional; details: ATCC 2002, 16 h; in short: as §3

CC[C@H](C)[C@H](NC(=O)[C@H](Cc1cnc[nH]1)NC(=O)[C@H](CO)NC(=O)[C@@H](NC(=O)[C@@H](NC(=O)[C@@H](NC(=O)[C@@H](NC(=O)[C@H](CCCNC(=N)N)NC(=O)[C@H](CC(C)C)NC(=O)[C@H](CCCCN)NC(=O)[C@H](CCC(=O)O)NC(=O)[C@H](CCCCN)NC(=O)[C@H](CC(C)C)NC(=O)[C@H](CCCCN)NC(=O)[C@@H]1CSSC[C@H](NC(=O)[C@H](CCCCN)NC(=O)[C@@H](N)CCCNC(=N)N)C(=O)N[C@@H](CC(N)=O)C(=O)N[C@@H](Cc2ccccc2)C(=O)N[C@@H](CC(C)C)C(=O)N1)[C@@H](C)O)C(C)C)[C@@H](C)CC)[C@@H](C)O)C(=O)N[C@@H](CC(=O)O)C(=O)N[C@@H](CCCCN)C(=O)N[C@H](C(=O)N[C@@H](CC(C)C)C(=O)N[C@@H](CCCNC(=N)N)C(=O)N1CCC[C@H]1C(=O)N[C@@H](CCC(N)=O)C(=O)NCC(=O)O)C(C)C (H-RKCNFLCKLKEKLRTVITSHIDKVLRPQG-OH; disulfide 3-7)
CFU (Escherichia coli [1]): 0
inhibition at 20 µg/mL (RAW264.7 [2]): 60%
CFU (Escherichia coli [3]): 37.3
MIC (Escherichia coli [4]): 2.74 µM (≈ 9.38 µg/mL)
MIC (Staphylococcus aureus [5]): 2.74 µM (≈ 9.38 µg/mL)
MIC (Bacillus subtilis [6]): > 100 µg/mL
Activity (Lipopolysaccharide (LPS)): Active
CFU (Escherichia coli [7]): 10
hemolysis at 0.5 h, 12.5 ug/mL [8]: 2.5%
MIC (Staphylococcus aureus [9]): 2.74 µM (≈ 9.38 µg/mL)
Activity (RAW264.7 [10]): Toxic
MIC (Escherichia coli [11]): 2.35 µg/mL (≈ 0.686 µM)
inhibition at 20 µg/mL (RAW264.7 [12]): 85%
CFU (Escherichia coli [13]): 0
CFU (Escherichia coli [14]): 0
MIC (Pseudomonas aeruginosa [15]): 18.8 µg/mL (≈ 5.48 µM)
MIC (Staphylococcus aureus [16]): 9.38 µg/mL (≈ 2.74 µM)
Activity (RAW264.7 [17]): 5.1%
inhibition at 20 µg/mL (RAW264.7 [18]): 86%
MIC (Escherichia coli [19]): 4.69 µg/mL (≈ 1.37 µM)
MIC (Escherichia coli [20]): 2.35 µg/mL (≈ 0.686 µM)
inhibition (RAW264.7 [21]): Dose-dependent effect
MIC (Escherichia coli [22]): 2.35 µg/mL (≈ 0.686 µM)
Activity (RAW264.7 [23]): Non-toxic
inhibition (RAW264.7 [24]): Dose-dependent effect
MIC (Bacillus subtilis [25]): 75 µg/mL (≈ 21.9 µM)
MIC (Pseudomonas aeruginosa [26]): 18.8 µg/mL (≈ 5.48 µM)
MIC (Candida albicans [27]): 1.37 µM (≈ 4.69 µg/mL)
Activity (RAW264.7 [28]): 3.3%
CFU (Escherichia coli [29]): 0
MIC (Candida albicans [30]): 1.37 µM (≈ 4.69 µg/mL)
MIC (Pseudomonas aeruginosa [31]): 10.9 µM (≈ 37.5 µg/mL)
MIC (Candida albicans [32]): 4.69 µg/mL (≈ 1.37 µM)
